Data set [1] is described as follows: Ratio of drug level in infected thigh muscle to contralateral noninfected thigh muscle in multidrug-resistant Staphylococcus aureus 2141 infected Swiss mouse administered as [99m]technetium-radiolabeled peptide. The note with it: in vivo. It is filed as ADME, tissue-based. The procedure, abridged: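 99mTc-labelled peptides (2 to 5 MBq) injected intravenously into infected mice. Scintigraphic imaging at intervals. Ratio = accumulation in infected thigh muscle (target) over contralateral noninfected thigh muscle (nontarget).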

Data set [2] deals with Staphylococcus aureus. The data set can be described thus: Bactericidal activity against Staphylococcus aureus ATCC 25923 after 2 hrs. The note with it: ATCC 25923, 2 h. It is filed as functional. The procedure, abridged: (§1)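 1 × 10^6/ml bacteria in phosphate buffer with 1% (wt/vol) tryptic soybean broth exposed to various peptide amounts, 2 h at 37°C. Viable counts on DST plates. LC50 = concentration (μM) cutting viable bacteria by 50% versus no-peptide incubations. Means from at least three independent experiments.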

Data set [3] has as its system Staphylococcus aureus. As to the kind of experiment: Bactericidal activity against multidrug-resistant Staphylococcus aureus 2141 isolate after 2 hrs. It is filed as functional. The procedure, abridged: as §1
The test system of data set [4] is Staphylococcus aureus. The data set can be described thus: Bactericidal activity against multidrug-resistant Staphylococcus aureus 2141 isolate infected iv dosed Swiss mouse assessed per gram of infected soft tissue after 24 hrs. It is filed as functional. The procedure, abridged: (§2)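 Mice infected with 0.1 ml saline containing 0.5 to 2.0 × 10^7 CFU. After 18 h, various peptide amounts given intravenously. Mice kept another 24 h, then sacrificed and viable bacteria counted. LC50 = μmol/g infected tissue cutting viable counts by 50% versus untreated mice. Means from at least three animals per peptide concentration.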

Data set [5] relates to Staphylococcus aureus. The data set can be described thus: Bactericidal activity against Staphylococcus aureus ATCC 25923 infected iv dosed Swiss mouse assessed per gram of infected soft tissue after 24 hrs. The data set is classed as functional. The procedure, abridged: as §2
For data set [6], the system named is Mus musculus. The data set can be described thus: Metabolic stability in Swiss mouse at 2 to 5 MBq, iv administered as [99m]technetium-radiolabeled peptide by scintigraphic imaging. The data set is classed as ADME, organism-based. The note with it: in vivo. The procedure, abridged:
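After intravenous injection of 99mTc-labelled peptide (2 to 5 MBq) into thigh-infected mice, scintigraphic imaging follows clearance from the circulation. The value is the biological half-life in minutes, mean ± SD.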

Data set [7] in a line: Biodistribution in Swiss mouse urinary bladder at 2 to 5 MBq, iv administered as [99m]technetium-radiolabeled peptide by scintigraphic imaging. The note with it: in vivo. It is filed as ADME, organism-based. The procedure, abridged:
(§3)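 Mice carry a thigh-muscle infection from 0.1 ml saline containing 0.5 to 2.0 × 10^7 CFU S. aureus. Peptides labelled with 99mTc (2 to 5 MBq) are injected intravenously and tracked by scintigraphic imaging. Radioactivity in bladder, kidneys, spleen, liver and infected muscle is given as % of injected dose, mean ± SD.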

Data set [8] has as its system Kidney. As to the kind of experiment: Biodistribution in Swiss mouse kidney at 2 to 5 MBq, iv administered as [99m]technetium-radiolabeled peptide by scintigraphic imaging. The conditions noted are these: in vivo. The data set is classed as ADME, organism-based. The procedure, abridged: as §3
Data set [9] relates to Spleen. As to the kind of experiment: Biodistribution in Swiss mouse spleen at 2 to 5 MBq, iv administered as [99m]technetium-radiolabeled peptide by scintigraphic imaging. It is filed as ADME, organism-based. The note with it: in vivo. The procedure, abridged: as §3
The test system of data set [10] is Liver. The data set can be described thus: Biodistribution in Swiss mouse liver at 2 to 5 MBq, iv administered as [99m]technetium-radiolabeled peptide by scintigraphic imaging. It is filed as ADME, organism-based. The conditions noted are these: in vivo. The procedure, abridged:
as §3

Data set [11] in a line: Biodistribution in Staphylococcus aureus infected Swiss mouse thigh muscle at 2 to 5 MBq, iv administered as [99m]technetium-radiolabeled peptide by scintigraphic imaging. It is filed as ADME, organism-based, Muscle tissue. The note with it: in vivo. The procedure, abridged: as §3

This note sets out measurements from ChEMBL document CHEMBL1154425, “Histatin-derived monomeric and dimeric synthetic peptides show strong bactericidal activity towards multidrug-resistant Staphylococcus aureus in vivo” (Antimicrob Agents Chemother, 2007).

The structures appear in SMILES notation. Positions of bridges follow the written chain, without caps; N, C: chain ends. Residues, ends and D or L forms follow the SMILES beside them. Chains are numbered I, II in the order given.

`C[C@H](N)C(=O)N[C@@H](CCCCN)C(=O)N[C@@H](CCCNC(=N)N)C(=O)N[C@@H](Cc1c[nH]cn1)C(=O)N[C@@H](Cc1c[nH]cn1)C(=O)NCC(=O)N[C@@H](Cc1ccc(O)cc1)C(=O)N[C@@H](CCCCN)C(=O)N[C@@H](CCCNC(=N)N)C(=O)N[C@@H](CCCCN)C(=O)N[C@@H](Cc1ccccc1)C(=O)N[C@@H](Cc1c[nH]cn1)C(=O)O` (H-AKRHHGYKRKFH-OH): the Ratio in data set [1] amounted to 1.8.
With `C[C@H](N)C(=O)N[C@@H](CCCCN)C(=O)N[C@@H](CCCNC(=N)N)C(=O)N[C@@H](Cc1cnc[nH]1)C(=O)N[C@@H](Cc1cnc[nH]1)C(=O)NCC(=O)N[C@@H](Cc1ccc(O)cc1)C(=O)N[C@@H](CCCCN)C(=O)N[C@@H](CCCNC(=N)N)C(=O)N[C@@H](CCCCN)C(=O)N[C@@H](Cc1ccccc1)C(=O)N[C@@H](Cc1cnc[nH]1)C(=O)O` (H-AKRHHGYKRKFH-OH), the values for the LC50 in [2], in data set [3] and in data set [4] were 12.5 µM, 18.6 µM and 3 µmol/g, respectively.
Regarding `CC(C)C[C@H](NC(=O)[C@H](CO)NC(=O)[C@H](Cc1ccccc1)NC(=O)[C@H](CC(C)C)NC(=O)[C@H](CC(C)C)NC(=O)[C@H](CCCCN)NC(=O)[C@H](CCCCN)NC(=O)[C@H](Cc1ccccc1)NC(=O)[C@H](CC(C)C)NC(=O)[C@H](CCCNC(=N)N)NC(=O)[C@@H](N)CCCCN)C(=O)N[C@@H](CCCNC(=N)N)C(=O)N[C@@H](CCCCN)C(=O)N[C@@H](Cc1ccc(O)cc1)C(=O)O` (H-KRLFKKLLFSLRKY-OH), the LC50 was 4.2 µM in data set [2], 3.1 µM in [3], 1 µmol/g in data set [5] and 1.5 µmol/g in data set [4]. In data set [6], this molecule displayed a t1/2 of 28.6 min. The Drug uptake in [7] was 23.8 %ID; in data set [8] it was 24.9 %ID; in [9], 3.1 %ID; in [10] it was 10.7 %ID; in data set [11], 0.5 %ID. For the same molecule, in [1], the Ratio was 1.8.
With `CC(C)C[C@H](NC(=O)[C@H](CC(C)C)NC(=O)[C@H](Cc1ccccc1)NC(=O)[C@H](CC(C)C)NC(=O)[C@H](CC(C)C)NC(=O)[C@@H](N)CC(C)C)C(=O)N[C@@H](CCCCN)C(=O)N[C@@H](CCCCN)C(=O)N[C@@H](CCCNC(=N)N)C(=O)N[C@@H](CCCCN)C(=O)N[C@@H](CCCCN)C(=O)N[C@@H](CCCNC(=N)N)C(=O)N[C@@H](CCCCN)C(=O)N[C@@H](Cc1ccc(O)cc1)C(=O)O` (H-LLLFLLKKRKKRKY-OH), the LC50 turned out to be 51 µM in data set [2], 17.3 µM in data set [3], 2 µmol/g in data set [5] and 3 µmol/g in data set [4]. The t1/2 in data set [6] was 38.8 min. In addition, the Drug uptake was found to be 14.6 %ID in data set [7]; 26 %ID in data set [8]; 10.8 %ID in data set [9]; 12.8 %ID in [10]; 0.9 %ID in [11]. In addition, the Ratio in data set [1] was 1.8.
Regarding `C[C@H](N)C(=O)N[C@@H](CCCCN)C(=O)N[C@@H](CCCNC(=N)N)C(=O)N[C@@H](Cc1cnc[nH]1)C(=O)N[C@@H](Cc1cnc[nH]1)C(=O)NCC(=O)N[C@@H](Cc1ccc(O)cc1)C(=O)N[C@@H](CCCCN)C(=O)N[C@@H](CCCNC(=N)N)C(=O)N[C@@H](CCCCN)C(=O)N[C@@H](Cc1ccccc1)C(=O)N[C@@H](Cc1cnc[nH]1)C(=O)NCCCC[C@H](NC(=O)[C@H](Cc1cnc[nH]1)NC(=O)[C@H](Cc1ccccc1)NC(=O)[C@H](CCCCN)NC(=O)[C@H](CCCNC(=N)N)NC(=O)[C@H](CCCCN)NC(=O)[C@H](Cc1ccc(O)cc1)NC(=O)CNC(=O)[C@H](Cc1cnc[nH]1)NC(=O)[C@H](Cc1cnc[nH]1)NC(=O)[C@H](CCCNC(=N)N)NC(=O)[C@H](CCCCN)NC(=O)[C@H](C)N)C(N)=O` (I: H-AKRHHGYKRKFHK-NH2 / II: H-AKRHHGYKRKFH; amide I:13-II:C) [listing 1 of 2 here], in [1], the Ratio is reported as 1.8.
Turning to `C[C@H](N)C(=O)N[C@@H](CCCCN)C(=O)N[C@@H](CCCNC(=N)N)C(=O)N[C@@H](Cc1cnc[nH]1)C(=O)N[C@@H](Cc1cnc[nH]1)C(=O)NCC(=O)N[C@@H](Cc1ccc(O)cc1)C(=O)N[C@@H](CCCCN)C(=O)N[C@@H](CCCNC(=N)N)C(=O)N[C@@H](CCCCN)C(=O)N[C@@H](Cc1ccccc1)C(=O)N[C@@H](Cc1cnc[nH]1)C(=O)NCCCC[C@H](NC(=O)[C@H](Cc1cnc[nH]1)NC(=O)[C@H](Cc1ccccc1)NC(=O)[C@H](CCCCN)NC(=O)[C@H](CCCNC(=N)N)NC(=O)[C@H](CCCCN)NC(=O)[C@H](Cc1ccc(O)cc1)NC(=O)CNC(=O)[C@H](Cc1cnc[nH]1)NC(=O)[C@H](Cc1cnc[nH]1)NC(=O)[C@H](CCCNC(=N)N)NC(=O)[C@H](CCCCN)NC(=O)[C@H](C)N)C(N)=O` (I: H-AKRHHGYKRKFHK-NH2 / II: H-AKRHHGYKRKFH; amide I:13-II:C) [listing 2 of 2 here], the LC50 was determined as 49.8 µM in data set [2], 38.9 µM in data set [3] and 3 µmol/g in data set [4].
As for `CC(C)C[C@H](NC(=O)[C@H](CO)NC(=O)[C@H](Cc1ccccc1)NC(=O)[C@H](CC(C)C)NC(=O)[C@H](CC(C)C)NC(=O)[C@H](CCCCN)NC(=O)[C@H](CCCCN)NC(=O)[C@H](Cc1ccccc1)NC(=O)[C@H](CC(C)C)NC(=O)[C@H](CCCNC(=N)N)NC(=O)[C@@H](N)CCCCN)C(=O)N[C@@H](CCCNC(=N)N)C(=O)N[C@@H](CCCCN)C(=O)N[C@@H](Cc1ccc(O)cc1)C(=O)NCCCC[C@H](NC(=O)[C@H](Cc1ccc(O)cc1)NC(=O)[C@H](CCCCN)NC(=O)[C@H](CCCNC(=N)N)NC(=O)[C@H](CC(C)C)NC(=O)[C@H](CO)NC(=O)[C@H](Cc1ccccc1)NC(=O)[C@H](CC(C)C)NC(=O)[C@H](CC(C)C)NC(=O)[C@H](CCCCN)NC(=O)[C@H](CCCCN)NC(=O)[C@H](Cc1ccccc1)NC(=O)[C@H](CC(C)C)NC(=O)[C@H](CCCNC(=N)N)NC(=O)[C@@H](N)CCCCN)C(N)=O` (I: H-KRLFKKLLFSLRKYK-NH2 / II: H-KRLFKKLLFSLRKY; amide I:15-II:C), the LC50 in data set [2] is 0.5 µM; in data set [3] it was 0.4 µM; in data set [5] it was 1 µmol/g; in data set [4], 1 µmol/g. For the same molecule, the t1/2 in data set [6] was determined as 34 min. Further, the Drug uptake came to 17 %ID in data set [7]; 29.1 %ID in data set [8]; 4 %ID in [9]; 19.9 %ID in data set [10]; 0.8 %ID in [11]. For the same molecule, the Ratio in [1] amounted to 1.8.
As to `CC(C)C[C@H](NC(=O)[C@H](CC(C)C)NC(=O)[C@H](Cc1ccccc1)NC(=O)[C@H](CC(C)C)NC(=O)[C@H](CC(C)C)NC(=O)[C@@H](N)CC(C)C)C(=O)N[C@@H](CCCCN)C(=O)N[C@@H](CCCCN)C(=O)N[C@@H](CCCNC(=N)N)C(=O)N[C@@H](CCCCN)C(=O)N[C@@H](CCCCN)C(=O)N[C@@H](CCCNC(=N)N)C(=O)N[C@@H](CCCCN)C(=O)N[C@@H](Cc1ccc(O)cc1)C(=O)NCCCC[C@H](NC(=O)[C@H](Cc1ccc(O)cc1)NC(=O)[C@H](CCCCN)NC(=O)[C@H](CCCNC(=N)N)NC(=O)[C@H](CCCCN)NC(=O)[C@H](CCCCN)NC(=O)[C@H](CCCNC(=N)N)NC(=O)[C@H](CCCCN)NC(=O)[C@H](CCCCN)NC(=O)[C@H](CC(C)C)NC(=O)[C@H](CC(C)C)NC(=O)[C@H](Cc1ccccc1)NC(=O)[C@H](CC(C)C)NC(=O)[C@H](CC(C)C)NC(=O)[C@@H](N)CC(C)C)C(N)=O` (I: H-LLLFLLKKRKKRKYK-NH2 / II: H-LLLFLLKKRKKRKY; amide I:15-II:C), the LC50 in data set [2] was 0.4 µM; in data set [3] it was 0.4 µM; in [5], 5 µmol/g; in data set [4], 2 µmol/g. This molecule returned a t1/2 in [6] of 23.2 min. Further, the Drug uptake in data set [7] came out at 18.8 %ID; in [8], 28.3 %ID; in [9], 3.1 %ID; in [10] it was 16.7 %ID; in data set [11] it was 0.6 %ID. Moreover, in data set [1], the Ratio was found to be 1.8.
